Calls of active or inactive are those of the source. No cut-off for these calls is given here.
Legend:
SW480 [1] = experiment: Cell cycle arrest in human SW480 cells assessed as >4n cells at 30 uM after 48 hrs by flow cytometry; assay type: functional
How it was run: (§1)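 SW480 cells treated 48 h at 30 µM in 0.1% DMSO medium. DNA content measured by propidium iodide flow cytometry. Cells gated as 2n G0/G1, S (2<n<4), 4n G2/M and >4n (polyploid). Data are means ± SD of a representative experiment among three independent.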

SW480 [2] = experiment: Cell cycle arrest in human SW480 cells assessed as 4n cells at 30 uM after 48 hrs by flow cytometry; assay type: functional; how it was run: as §1
SW480 [3] = experiment: Antiproliferative activity against human SW480 cells assessed as cell viability using propidium iodide staining after 48 hrs; assay type: functional, cell-based; conditions: for IC50: SW480, 48 h
How it was run: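 SW480 cells grown in RPMI with 10% FBS and 1% antibiotics; 30,000 cells/well seeded, treated after 24 h with compound in 0.1% DMSO (1 nM to 100 µM; 0.1% DMSO control). At 48 h adherent (trypsinized) plus detached cells stained with 1 µg/mL propidium iodide, counted by flow cytometry. IC50 from parametric regression of % viable cells vs control; triplicate wells, three experiments.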

SW480 [4] = experiment: Cell cycle arrest in human SW480 cells assessed as accumulation at S phase at 30 uM after 48 hrs by flow cytometry; assay type: functional; how it was run: as §1
SW480 [5] = experiment: Cell cycle arrest in human SW480 cells assessed as accumulation at G0/G1 phase at 30 uM after 48 hrs by flow cytometry; assay type: functional; how it was run: as §1
SW480 [6] = experiment: Cell cycle arrest in human SW480 cells assessed as disturbance of diploid cells at 30 uM after 48 hrs by flow cytometry; assay type: functional, cell-based; how it was run: as §1
SW480 [7] = experiment: Cell cycle arrest in human SW480 cells assessed as polyploid cells generation at 30 uM after 48 hrs by flow cytometry; assay type: functional, cell-based; how it was run: as §1
SW480 [8] = experiment: Cell cycle arrest in human SW480 cells assessed as tetraploid cells generation at 30 uM after 48 hrs by flow cytometry; assay type: functional, cell-based; how it was run: as §1
SW480 [9] = experiment: Cell cycle arrest in human SW480 cells assessed as accumulation of polyploid cells at 0.5 uM after 48 hrs by microscopic analysis; assay type: functional, cell-based
How it was run: (§2)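 SW480 cells left untreated or exposed to 0.5 µM for 48 h. Actin was immunostained (Alexa 488) to show cell shape and nuclei were stained with Hoechst 33342. Fluorescence microscopy at 100x with identical settings; example of three independent experiments.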

SW480 [10] = experiment: Cell cycle arrest in human SW480 cells assessed as increase of 4n and >4n cells at 1 uM after 48 hrs by flow cytometry; assay type: functional, cell-based
How it was run: (§3)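 SW480 cells treated for 48 h at 0.2, 0.5 or 1.0 µM. DNA content was read by propidium iodide staining and flow cytometry. Populations were gated as 2n G0/G1, S (2<n<4), 4n G2/M and >4n. Means ± SD of a representative experiment out of three.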

SW480 [11] = experiment: Cell cycle arrest in human SW480 cells assessed as increase of 4n and >4n cells at 0.5 uM after 48 hrs by flow cytometry; assay type: functional, cell-based; how it was run: as §3
SW480 [12] = experiment: Cell cycle arrest in human SW480 cells assessed as mitotic disturbances using Hoechst staining at 0.5 uM after 48 hrs by microscopic analysis; assay type: functional, cell-based; how it was run: as §2
SW480 [13] = experiment: Antiproliferative activity against human SW480 cells assessed as cell viability using propidium iodide staining; assay type: functional, cell-based; conditions: TDE = time-dependent effect
How it was run: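 SW480 colon carcinoma cells grown in RPMI with 10% FBS and 1% antibiotics. 30,000 cells/well were seeded, then treated after 24 h in medium with 0.1% DMSO (vehicle control 0.1% DMSO) at 1 nM to 100 µM for 48 h. Adherent plus detached cells were stained with 1 µg/mL propidium iodide and counted by flow cytometry. IC50 came from parametric regression of % viable cells vs control. Triplicate wells, three experiments.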

SW480 [14] = experiment: Cell cycle arrest in human SW480 cells assessed as increase of 4n and >4n cells at 0.2 uM after 48 hrs by flow cytometry; assay type: functional, cell-based; how it was run: as §3
SW480 [15] = experiment: Antiproliferative activity against human SW480 cells assessed as cell viability using propidium iodide staining at 0.5 uM after 72 hrs; assay type: functional, cell-based
How it was run: (§4)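 SW480 cells (RPMI, 10% FBS, 1% antibiotics) seeded at 30,000/well and treated 24 h later in 0.1% DMSO medium; 0.1% DMSO alone as control. After 24, 48 and 72 h, trypsinized adherent plus detached cells were labelled with 1 µg/mL propidium iodide and viable (PI-excluding) cells counted by flow cytometry. Triplicate wells; representative of three experiments, means ± SD.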

SW480 [16] = experiment: Antiproliferative activity against human SW480 cells assessed as cell viability using propidium iodide staining after 48 hrs; conditions: SW480, 48 h
SW480 [17] = experiment: Antiproliferative activity against human SW480 cells assessed as cell viability using propidium iodide staining at 0.2 uM after 72 hrs; assay type: functional, cell-based; how it was run: as §4
SW480 [18] = experiment: Cell cycle arrest in human SW480 cells assessed as cytokinesis cells at 0.5 uM after 48 hrs by microscopic analysis; assay type: functional, cell-based; how it was run: as §2

Compound	IC50 (SW480 [3]) [µM]	Activity (SW480 [6])	Activity (SW480 [7])	Activity (SW480 [8])	also measured
COc1cc(/C=C/c2cc(OC)cc(OC)c2O)cc(OC)c1	17	–	–	–	Activity (SW480 [1]): 10%; Activity (SW480 [2]): 25%; Activity (SW480 [4]): 15%; Activity (SW480 [5]): 50%
COc1ccc(/C=C\c2cc(OC)cc(OC)c2O)cc1	18	Active	Active	Active	–
COc1cc(/C=C\c2ccc(OC)c(OC)c2)cc(OC)c1 [(Z)-3,4,3',5'-TETRAMETHOXYSTILBENE]	9.5	Active	Active	Active	–
Oc1ccc(/C=C/c2cc(O)cc(O)c2)cc1 [RESVERATROL]	20	–	–	–	–
COc1cc(/C=C\c2ccc(OC)c(OC)c2)c(O)c(OC)c1	10	Active	Active	Active	–
COc1ccc(/C=C\c2cc(OC)cc(OC)c2)cc1 [8Z-3,4',5-TRIMETHOXYSTILBENE]	0.3	Active	Active	Active	Activity (SW480 [9]): Active; Activity (SW480 [10]): Active; Activity (SW480 [3]): Dose-dependent effect; Activity (SW480 [11]): Active; Activity (SW480 [12]): Active; Activity (SW480 [13]): tde; Activity (SW480 [14]): inactive; Activity (SW480 [15]): inactive; IC50 (SW480 [16]): 0.3 µM; Activity (SW480 [17]): inactive; Activity (SW480 [18]): Active
COc1cc(/C=C\c2cc(OC)cc(OC)c2)cc(OC)c1	13	Active	Active	Active	–
COc1ccc(/C=C/c2cc(OC)cc(OC)c2O)cc1	43	Active	Active	Active	–
COc1cc(/C=C/c2cc(OC)cc(OC)c2)cc(OC)c1	48	–	–	–	Activity (SW480 [1]): 10%; Activity (SW480 [2]): 25%; Activity (SW480 [4]): 15%; Activity (SW480 [5]): 50%
COc1cc(/C=C/c2ccc(OC)c(OC)c2)cc(OC)c1 [(E)-3,4,3',5'-TETRAMETHOXYSTILBENE]	100	–	–	–	Activity (SW480 [1]): 10%; Activity (SW480 [2]): 25%; Activity (SW480 [4]): 15%; Activity (SW480 [5]): 50%
Oc1ccc(/C=C\c2cc(O)cc(O)c2)cc1 [CIS-RESVERATROL]	90	–	–	–	Activity (SW480 [1]): 10%; Activity (SW480 [2]): 25%; Activity (SW480 [4]): 15%; Activity (SW480 [5]): 50%
COc1ccc(/C=C/c2cc(OC)cc(OC)c2)cc1 [TRISMETHOXYRESVERATROL]	54	Active	Active	Active	–
COc1cc(/C=C/c2ccc(OC)c(OC)c2)c(O)c(OC)c1	42	–	–	–	–
COc1cc(/C=C\c2cc(OC)cc(OC)c2O)cc(OC)c1	7	Active	Active	Active	–

Source: ChEMBL document CHEMBL1177861, “Structural determinants of resveratrol for cell proliferation inhibition potency: experimental and docking studies of new analogs” (Eur J Med Chem, 2010)
